# According to the RNAGym collection of RNA variant scans (doi:10.1038/s41586-018-0170-7):
# B1: tRNA (parent)
# chain: GUUCCGUUGGCGUAAUGGUAACGCGUCUCCCUCCUAAGGAGAAGACUGCGGGUUCGAGUCCCGUACGGAACG
# Variants of: B1
# Assay: yeast fitness, log relative to wild type (ln ratio); higher = fitter; tRNA-Arg(CCU), competitive growth, 37 C, 1 M NaCl
# Outline: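 Fitness is the natural log of each genotype's generations divided by the wild type's. Generations were derived as OD-scaled log2 output/input frequency from 125 bp paired-end Illumina counts, weighting replicates by inverse variance. Pools of the tRNA-Arg(CCU) variant library, on a HIS3 centromeric plasmid in BY4742 lacking the chromosomal gene, grew ~6.5 generations (~26.5 h) in SC-HIS 1M NaCl at 37 °C after 4 generations in SC-HIS at 30 °C.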
row,Variant,yeast fitness (ln)
1,G1A U2G A43C C46U C66A A69G A70U,-0.252
2,G1A U2C G6U A43C C66U A70G C71U,-0.335
3,G1A U2C G6A C46U C66U A69G A70U C71U,-0.339
4,G1A U2C G6U C27U A43C C46U C66A A69G A70U,-0.378
5,G1A U2G A43C C46U A70U C71U,-0.00171
6,G1A U2C G6U C27U C46U C66A A70G C71U,-0.0279
7,G1A U2C G6U C27U C46U C66U A70U,-0.128
8,G1A U2C G6U C27U C46U C66U A70G,-0.203
9,G1A U2C G6U A43C,-0.116
10,G1A U2C G6A C27U A70U C71U,-0.109
11,G1A U2C G6A C66U A69G C71U,-0.31
12,G1A U2G A43C C46U C66U A69G C71U,-0.404
13,G1A U2G A43C C46U C66U A70U,-0.141
14,G1A U2G A43C C46U C66U A70G,-0.22
15,G1A U2C G6U C27U A43C C46U,-0.0772
16,G1A U2C G6U C46U A69G A70U C71U,-0.249
17,G1A U2C G6A C27U A43C C46U C66U A70U C71U,-0.252
18,G1A U2G C27U A43C,-0.182
19,G1A U2C G6A C46U C66A A70G C71U,-0.105
20,G1A U2C G6U A43C A70G C71U,-0.198
21,G1A U2C G6U C27U C66U A69G A70U,-0.245

row,Variant,yeast fitness (ln)
1,G1A U2C G6U C46U C66A A69G A70G C71U,-0.0207
2,G1A U2G A43C C46U C66A A69G A70U C71U,-0.233
3,G1A U2C G6U A70G C71U,-0.0526
4,G1A U2G A43C A69G C71U,-0.219
5,G1A U2C G6U C27U C46U A69G C71U,-0.166
6,G1A U2C G6U C27U A43C C71U,-0.263
7,G1A U2C G6U C46U C66A A70G,-0.0166
8,G1A U2C G6U C46U C66A A70U,-0.184
9,G1A U2C G6U C27U C46U C66A A69G A70U,-0.116
10,G1A U2C G6U C27U A43C C46U A69G A70G,-0.297
11,G1A U2C G6U C27U A43C C46U A69G A70U,-0.183
12,G1A U2C G6U C46U A70U C71U,-0.033
13,G1A U2C G6U C27U C66A A69G A70G C71U,-0.137
14,G1A U2G C27U A43C A70G,-0.176
15,G1A U2G C27U A43C A70U,-0.154
16,G1A U2C G6U A43C C46U C66A C71U,-0.3
17,G1A U2C G6U C27U C46U A70U C71U,-0.13
18,G1A U2C G6A C27U C66U A70G,-0.128
19,G1A U2C G6A C27U C66U A70U,-0.141
20,G1A U2C G6U A69G A70U C71U,-0.277
21,G1A U2C G6U C46U C66U C71U,-0.0885

row,Variant,yeast fitness (ln)
1,G1A U2C G6A C46U C66A A69G A70G C71U,-0.172
2,G1A U2G A43C C46U C66A A70G C71U,-0.187
3,G1A U2G A43C A69G A70U C71U,-0.54
4,G1A U2C G6U A43C C66U A70U,-0.295
5,G1A U2G A43C C46U A70G,-0.114
6,G1A U2G A43C C46U A70U,-0.163
7,G1A U2C G6A C27U A43C C71U,-0.295
8,G1A U2C G6A C27U A43C C46U A70U,-0.125
9,G1A U2C G6A C27U A43C C46U A70G,0.0488
10,G1A U2G A69G A70G C71U,-0.438
11,G1A U2G A69G,-0.104
12,G1A U2C G6U C27U C46U C71U,-0.0687
13,G1A U2G A43C C66U A70U,-0.185
14,G1A U2G A43C C66U A70G,-0.214
15,G1A U2G C27U A43C C46U C66A A69G A70G C71U,-0.269
16,G1A U2C G6U C46U C66U A69G A70U,-0.156
17,G1A U2C G6U C46U C66U A69G A70G,-0.183
18,G1A U2C G6U C46U A70U,-0.0682
19,G1A U2C G6U C46U A70G,-0.239
20,G1A U2G A43C C66U A69G A70U C71U,-0.472
21,G1A U2G A43C A69G A70G C71U,-0.202

row,Variant,yeast fitness (ln)
1,G1A U2C G6U C27U C46U C66U A69G A70U,-0.222
2,G1A U2G A43C C46U A69G A70G,-0.141
3,G1A U2G A43C C46U A69G A70U,-0.132
4,G1A U2C G6A C46U A69G A70U C71U,-0.0787
5,G1A U2G A43C C71U,-0.129
6,G1A U2C G6U A43C C46U C66A A70U C71U,-0.425
7,G1A U2C G6A C27U C46U C66U A70U,-0.0971
8,G1A U2C G6A C27U C46U C66U A70G,-0.0633
9,G1A U2C G6U C27U C46U,-0.0885
10,G1A U2G A43C C46U C66A A70U C71U,-0.168
11,G1A U2G C27U A43C C46U,-0.038
12,G1A U2G A43C C46U C66U A69G A70U,-0.181
13,G1A U2G A43C C46U C66U A69G A70G,-0.254
14,G1A U2G A70G C71U,-0.212
15,G1A U2C G6U C27U A43C,-0.181
16,G1A U2G C27U A43C C46U C66A,-0.106
17,G1A U2G A43C A70G C71U,-0.207
18,G1A U2C G6U C27U A70U C71U,-0.287
19,G1A U2C G6U C27U A43C A70U,-0.14
20,G1A U2C G6A C46U A69G A70G C71U,-0.0541
21,G1A U2C G6A C66A A70G C71U,-0.127
